Source: PubChem (several laboratories)
This is one part of a sample in which hits are shown more often than they occur.
CHOP inhibitor: CHOP inhibition in unfolded protein response | CHO-K1 CHOP-promoter luciferase, tunicamycin-induced, 15-18 h | inhibition, % at 10 µM | 220,000 tested, 3.8% active;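 active = compounds that reduced the stress-induced luciferase reporter signal by more than about 70% of percent inhibition, limit read from the data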;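 also: 0% = tunicamycin plus vehicle and 100% = wells without tunicamycin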
V-ATPase pH: regulators of yeast V-ATPase proton transport. response, % at 10 µM. 350,000 tested, 0.37% active. S. cerevisiae, pHLuorin cytosolic pH fluorescence; in the data active = response mostly above about 7.3%, no sharp cut-off; inactive = mostly below about 5.4%; also: actives read high
XBP1 UPR activ: adaptive UPR (XBP1) activation. CHO-XBP1 luciferase reporter, IRE1-XBP1 UPR activation, luminescence; percent of tunicamycin response, DMSO as zero. activation, % at 20 µM. 330,000 tested, 0.33% active. AID 463104;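 active = versus positive control, 20 µM dose yields 30% or more activation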;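 also: 100% = tunicamycin at 10 µg/mL and 0% = DMSO only wells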
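Assay system: CHO-XBP1 luciferase reporter cells; Schedule: 6 h treatment, 37 °C; Detection: glow luminescence from Steady-Glo reagent; Benchmarks: high control tunicamycin 10 µg/mL final, low control DMSO vehicle only.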
UPR CHOP act: activators of apoptotic arm of unfolded protein response (CHOP); AID 449763; activation, % at 10 µM; 330,000 tested, 0.34% active; CHO-CHOP luciferase reporter, UPR activation, luminescence; percent of tunicamycin response over DMSO baseline;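 active = at 10 µM dose, activation of 40% or more, normalized to positive control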;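 also: 100% = tunicamycin at 10 µg/mL and 0% = DMSO alone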
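measured by = luciferase luminescence | assay system = CHO-CHOP cells, stable luciferase reporter of PERK-eIF2a-CHOP signalling | amount = 500 reporter cells seeded per well | timing = 6 h compound exposure at 37 °C after overnight seeding | controls = positive tunicamycin 10 µg/mL, negative DMSO alone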
Tb MetRS inh: Trypanosoma brucei MetRS inhibition | purified T. brucei MetRS, ATP depletion, Kinase-Glo luminescence | inhibition, % at 11.9 µM | 360,000 tested, 0.4% active;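 active = inhibition above a per-plate cutoff of the control wells' mean inhibition plus 3 SD, cut at about 5.5% in these data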;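 also: 0% = DMSO wells median and 100% = median of wells with control inhibitor compound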
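Material – parasite MetRS enzyme · Medium – HEPES-MgCl2-KCl buffer plus DTT, spermine, BSA, pyrophosphatase · Reagent – ATP, methionine and E. coli bulk tRNA substrates · Times – 15 min enzyme-compound preincubation, 2 h reaction, 10 min detection, 25 °C · Measured by – luminescence of leftover ATP · Evaluation – percent inhibition relative to median high and low control wells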
UPR CHOP confirm: apoptotic UPR (CHOP) activation, confirmed. activation, % at 10 µM. 1,000 tested, 64% active. AID 463112. CHO-CHOP cells, CHOP-luciferase reporter luminescence; percent of tunicamycin response, DMSO as zero. shares compounds with UPR CHOP act; in the data active = activation above about 33%;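 also: 0% = DMSO wells and 100% = tunicamycin 10 µg/mL wells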
XBP1 UPR conf: adaptive UPR (XBP1) activation, confirmed | shares compounds with XBP1 UPR activ | CHO-XBP1 IRE1-XBP1 luciferase reporter, luminescence | activation, % at 20 µM | 1,000 tested, 63% active | AID 485299;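 active = reporter signal at least 30% of the positive control's activation in two or more of four replicate wells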;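 also: plate controls were DMSO negative control for no effect and tunicamycin 10 µg/mL positive control for full effect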
VATPase regulator: regulators of yeast V-ATPase proton transport; 980 tested, 2% active; S. cerevisiae pHLuorin cytosolic pH; AID 602197; response, % at 10 µM; shares compounds with V-ATPase pH; in the data active = response above about 24%;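 also: plate controls were vehicle wells for no effect and positive control wells for full effect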
Tb MetRS conf: Trypanosoma brucei MetRS inhibition confirmed. shares compounds with Tb MetRS inh. T. brucei MetRS enzyme, luminescence (ATP depletion). inhibition, % at 11.9 µM. 1,400 tested, 93% active. AID 624412; in the data active = inhibition above about 7%
Jurkat tox: counter-screen for T. brucei MetRS inhibitors: Jurkat cell cytotoxicity; shares compounds with Tb MetRS inh; Jurkat cells viability, ATP luminescence; inhibition, % at 8.3 µM; 1,400 tested, 12% active; AID 624413; in the data active = inhibition above about 15%;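 also: 0% = vehicle and 100% = reference inhibitor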
TbMetRS FP orth: inhibits T. brucei methionyl tRNA synthetase in orthogonal FP test. purified T. brucei MetRS, fluorescence polarization. inhibition, % at 11.9 µM. 1,400 tested, 44% active. shares compounds with Tb MetRS inh; in the data active = inhibition above about 17%;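 also: 0% = vehicle wells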
* hit, by the source's call; . = no result given.

SMILES	CHOP inhibitor	V-ATPase pH	XBP1 UPR activ	UPR CHOP act	Tb MetRS inh	UPR CHOP confirm	XBP1 UPR conf	others
CCOC(=O)c1ccc(NC(=S)Nc2ccccc2)cc1	4	0	-1	4	0	.	.
Cc1ccc(-c2nn(-c3ccccc3)cc2C2CC(c3cccs3)=NN2C(=O)CCC(=O)O)cc1 (stereo not drawn)	13	-3	-4	2	1	.	.
CCOC(=O)Nc1nc(-c2ccccc2)c(C(=O)c2ccccc2)s1	44	6	31*	0	0	.	12
CCOC(=O)c1[nH]c2ccc(Cl)cc2c1NC(=O)/C=C/c1ccc2c(c1)OCO2	48	1	168*	54*	-1	20	138*
COC(=O)Cn1c(C)nc2ccccc21	19	-2	1	1	-1	.	.
COc1cc(/C=C(/C#N)c2nc3ccccc3[nH]2)ccc1OCC(=O)Nc1ccccc1C	60	2	116*	299*	0	38*	79*
Cc1ccc(NC(=O)Cn2c(O)c(N=NC(=O)c3ccncc3)c3ccccc32)cc1	52	-1	-2	20	-1	.	.
Cc1cc(SCC(=O)N/N=C/c2ccc(O)c(O)c2)c(C)cc1Br	-2	3	23	57*	41*	20	.	Tb MetRS conf=82*;Jurkat tox=15*;TbMetRS FP orth=56*
C=CCNc1oc(Cc2cccc3ccccc23)nc1C#N	48	-2	-2	0	-1	.	.
COCOc1cc(O)c(C(=O)/C=C/c2ccccc2)c(OCOC)c1	.	-1	40*	22	1	.	28
CCOC(=O)Cc1ccc(Nc2nc(NCCOC)nc3ccsc23)cc1	.	.	.	.	0	.	.
O=C(/C(=C/c1ccc(Cl)cc1)c1nc2ccccc2[nH]1)c1ccccc1	-48	5	0	211*	6.6*	158*	.	Tb MetRS conf=3;Jurkat tox=98*;TbMetRS FP orth=4
COc1ccc(-c2nnc(SCC(=O)Nc3sc4c(c3C#N)CCCC4)n2-c2ccccc2)cc1	69	0	35*	-1	0	.	61*
CC(=O)Nc1cc(O)cc(O)c1	12	8	-3	-1	1	.	.
C=CCn1c(=O)c2ccc(C(=O)NCc3ccccc3)cc2n(Cc2ccc(C)cc2)c1=O	79*	4	44*	1	0	.	18
COc1cc(C(=O)Oc2ccc3c(c2)OCC3=O)cc(OC)c1OC	21	-1	43*	46*	0	0	17
Cn1c(=O)c2c(SCC(=O)Nc3cccc(F)c3)nc(-c3ccco3)nc2n(C)c1=O	.	2	481*	158*	0	0	4
O=C(NCCc1ccc(O)c(O)c1)C1COc2ccccc2O1 (stereo not drawn)	.	-1	50*	64*	0	9	46*
CCOC(=O)Cn1c(-c2ccccn2)nc2ccccc21	-15	-1	-7	-1	-1	.	.	VATPase regulator=0
O=C(Nn1c(-c2ccc(Br)cc2)nc2ccccc2c1=O)c1ccncc1	8	2	-1	0	0	.	.
O=C(/C=C/[C@H]1O[C@@H](n2ccc(=O)[nH]c2=O)[C@H](O)[C@@H]1O)NCc1cccnc1	.	.	.	.	-1	.	.
Brc1cc2c(cc1/C=N/Nc1nc3ccccc3s1)OCO2	69	-1	33*	4	-1	.	155*
Cc1ccc(C(=O)C(C(=O)/C=C/c2ccccc2)=C2SCCCS2)cc1	-79	-3	30*	75*	-1	96*	39*
CCOc1ccc(NC(=S)NC(=O)/C=C/c2ccc(OC)c(OC)c2)c([N+](=O)[O-])c1	81*	-3	168*	61*	0	49*	251*
CC1CCCCC1N1CN=C(Nc2nc3ccccc3s2)NC1 (stereo not drawn)	67	-3	90*	46*	0	86*	99*
SMILES	CHOP inhibitor	V-ATPase pH	XBP1 UPR activ	UPR CHOP act	Tb MetRS inh	UPR CHOP confirm	XBP1 UPR conf	others
Cc1ccc2nc(SCC(=O)c3ccc4c(c3)OCO4)[nH]c2c1	38	0	0	1	0	.	.
O=C(Nc1ccc(Br)cc1)c1cc(-c2ccncc2)nc2ccccc12	.	2	122*	67*	0	29	105*
CC(C)c1ccc(NC(=O)/C(C#N)=C/c2ccncc2)cc1	.	13*	17	59*	0	97*	.	VATPase regulator=17
CCOC(=O)c1sc2nc(N3CCCC3)c3c(c2c1N)CC(C)(C)OC3	-1	-1	5	1	-2	.	.
CCOC(=O)COc1ccc(S(=O)(=O)NCc2ccncc2)cc1	58	-3	-4	4	0	.	.
N#C/C(=C/c1ccc(O)c(O)c1)C(=O)NCc1ccc(Cl)cc1	.	1	12	103*	15*	22	.	Tb MetRS conf=36*;Jurkat tox=17*;TbMetRS FP orth=11
CCS(=O)(=O)c1ccc2oc(Nc3ccc(OC)cc3)nc2c1	-16	-2	2	1	-1	.	.
Cc1nn(Cc2c(Cl)cccc2Cl)c(C)c1NC(=O)c1sc2ccccc2c1Cl	27	6	65*	49*	0	40*	67*
O=c1[nH]c(SCc2nc3c(cnn3-c3ccccc3)c(=O)[nH]2)nc2ccccc12	29	0	.	.	-1	.	.
OC(c1ccc(F)c(F)c1)c1nc(-c2cc(F)cc(F)c2)cs1 (stereo not drawn)	.	.	.	.	0	.	.
COc1ccc(CNC(=O)CSc2nc(-c3ccccc3)cc(-c3cccs3)c2C#N)cc1	-37	-3	33*	45*	0	7	20
COc1ccc(C(=O)Oc2c(CN3CCOCC3)cc(Cl)c3cccnc23)cc1	-7	3	-1	0	0	.	.
